Our source for the inhibition and Activity values is ChEMBL document CHEMBL1157639, “Identification of inhibitors of drug-resistant Candida albicans strains from a library of bicyclic peptidomimetic compounds” (2010).

For assay [1], the target named is Secreted aspartic protease 2 (Candida albicans) (UniProt P0CS83). The assay is described as follows: Inhibition of Candida albicans SAP2 at 20 uM by spectrophotometry relative to pepstatin A. An outline of the steps:
(§1)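 Sample was mixed with 1% (w/v) BSA substrate in 50 mM sodium citrate, pH 3.2, plus SAP2 protease (1 μg/mL stock solution) and incubated 30 min at 37 °C. The reaction was stopped with 10% TCA, kept 30 min on ice, and centrifuged; supernatant A280 was read. Percent inhibition was taken from ΔOD, with control proteinase minus proteinase plus pepstatin A set as 100%.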

The target is the same in assay [2]. As to the kind of experiment: Inhibition of Candida albicans SAP2 at 2 uM by spectrophotometry relative to pepstatin A. An outline of the steps:
as §1

For assay [3] the target is unchanged. The assay is described as follows: Inhibition of Candida albicans SAP2 at 10 uM by spectrophotometry relative to pepstatin A. An outline of the steps:
as §1

Assay [4] has as its system Candida albicans. As to the kind of experiment: Antifungal activity against pharmacoresistant Candida albicans AIDS68 infected in Wistar rat estrogen-dependent fungal vaginitis model assessed as fungal burden at 10 uM administered intravaginally 48 hrs after fungal infection measured on day 7 after infection. The format is functional, Vagina. Summed up: (§2)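 Oophorectomized female Wistar rats (80-100 g) got 0.5 mg estradiol benzoate s.c. Six days later they were inoculated intravaginally with >10⁷ YPD-grown yeast cells (28 °C, washed, hemocytometer-counted) in 0.1 mL saline. Treatment was given intravaginally at 1, 24 and 48 h post-challenge. Burden was counted by culturing 100 μL vaginal fluid on Sabouraud-chloramphenicol (50 μg/mL) agar, as CFU/mL ×1000, through day 28.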

For assay [5], the system named is Candida albicans. As to the kind of experiment: Antifungal activity against Candida albicans SA40 infected in Wistar rat estrogen-dependent fungal vaginitis model assessed as fungal burden at 10 uM administered intravaginally 48 hrs after fungal infection measured on day 28 after infection. The class given is functional, Vagina. Summed up:
as §2

Assay [6] concerns Candida albicans. The assay is described as follows: Antifungal activity against Candida albicans SA40 infected in Wistar rat estrogen-dependent fungal vaginitis model assessed as fungal burden at 10 uM administered intravaginally 48 hrs after fungal infection measured on day 5 after infection. The format is functional, Vagina. An outline of the steps:
(§3)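 Oophorectomized female Wistar rats (80-100 g), given 0.5 mg estradiol benzoate subcutaneously, were challenged intravaginally six days later with >10⁷ YPD-grown yeast cells in 0.1 mL saline. Compound at 10 μM was instilled intravaginally at 1, 24 and 48 h post-challenge. Vaginal fluid samples (100 μL) were plated on Sabouraud agar with chloramphenicol (50 μg/mL), and burden was expressed as CFU/mL ×1000.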

Assay [7] deals with Candida albicans. The assay is described as follows: Antifungal activity against Candida albicans SA40 infected in Wistar rat estrogen-dependent fungal vaginitis model assessed as fungal burden at 10 uM administered intravaginally 48 hrs after fungal infection measured on day 7 after infection. The class given is functional, Vagina. An outline of the steps:
as §3

Assay [8] has as its system Candida albicans. As to the kind of experiment: Antifungal activity against Candida albicans SA40 infected in Wistar rat estrogen-dependent fungal vaginitis model assessed as fungal burden at 10 uM administered intravaginally 1 hr after fungal infection measured within 1 day of infection. The class given is functional, Vagina. An outline of the steps: as §2
Assay [9] concerns Candida albicans. The assay is described as follows: Antifungal activity against pharmacoresistant Candida albicans AIDS68 infected in Wistar rat estrogen-dependent fungal vaginitis model assessed as fungal burden at 10 uM administered intravaginally 48 hrs after fungal infection measured on day 28 after infection. The format is functional, Vagina. An outline of the steps: as §2

For assay [10], the target named is Secreted aspartic protease 2 (Candida albicans) (UniProt P0CS83). The assay is described as follows: Inhibition of Candida albicans SAP2 at 0.02 uM by spectrophotometry relative to pepstatin A. Summed up: as §1
Assay [11] relates to Candida albicans. As to the kind of experiment: Antifungal activity against Candida albicans SA40 infected in Wistar rat estrogen-dependent fungal vaginitis model assessed as fungal burden at 10 uM administered intravaginally 48 hrs after fungal infection measured on day 21 after infection. The format is functional, Vagina. An outline of the steps:
as §3

In assay [12] the test system is Candida albicans. As to the kind of experiment: Antifungal activity against pharmacoresistant Candida albicans AIDS68 infected in Wistar rat estrogen-dependent fungal vaginitis model assessed as fungal burden at 10 uM administered intravaginally 48 hrs after fungal infection measured on day 5 after infection. The class given is functional, Vagina. Summed up:
as §2

Assay [13] has as its system Candida albicans. The assay is described as follows: Antifungal activity against Candida albicans SA40 infected in Wistar rat estrogen-dependent fungal vaginitis model assessed as fungal burden at 10 uM administered intravaginally 48 hrs after fungal infection measured on day 14 after infection. The format is functional, Vagina. Summed up:
as §3

The subject of assay [14] is Candida albicans. The assay is described as follows: Antifungal activity against pharmacoresistant Candida albicans AIDS68 infected in Wistar rat estrogen-dependent fungal vaginitis model assessed as fungal burden at 10 uM administered intravaginally 1 hr after fungal infection measured on day 1 after infection. The class given is functional, Vagina. An outline of the steps: as §2

Assay [15] deals with Candida albicans. The assay is described as follows: Antifungal activity against Candida albicans SA40 infected in Wistar rat estrogen-dependent fungal vaginitis model assessed as fungal burden at 10 uM administered intravaginally 1 hr after fungal infection measured on day 1 after infection. The class given is functional, Vagina. An outline of the steps: as §3
The subject of assay [16] is Candida albicans. The assay is described as follows: Antifungal activity against pharmacoresistant Candida albicans AIDS68 infected in Wistar rat estrogen-dependent fungal vaginitis model assessed as fungal burden at 10 uM administered intravaginally 48 hrs after fungal infection measured on day 14 after infection. The class given is functional, Vagina. Summed up:
as §2

For assay [17], the system named is Candida albicans. As to the kind of experiment: Antifungal activity against Candida albicans SA40 infected in Wistar rat estrogen-dependent fungal vaginitis model assessed as fungal burden at 10 uM administered intravaginally 24 hrs after fungal infection measured on day 2 after infection. The format is functional, Vagina. Summed up: as §3
Assay [18] deals with Candida albicans. The assay is described as follows: Antifungal activity against pharmacoresistant Candida albicans AIDS68 infected in Wistar rat estrogen-dependent fungal vaginitis model assessed as fungal burden at 10 uM administered intravaginally 24 hrs after fungal infection measured on day 2 after infection. The class given is functional, Vagina. Summed up:
as §2

The target in assay [19] is Secreted aspartic protease 2 (Candida albicans) (UniProt P0CS83). As to the kind of experiment: Inhibition of Candida albicans SAP2 at 10 uM by spectrophotometry. Summed up: as §1

Sequence of Secreted aspartic protease 2 (Candida albicans) (P0CS83 57-398 limits assumed): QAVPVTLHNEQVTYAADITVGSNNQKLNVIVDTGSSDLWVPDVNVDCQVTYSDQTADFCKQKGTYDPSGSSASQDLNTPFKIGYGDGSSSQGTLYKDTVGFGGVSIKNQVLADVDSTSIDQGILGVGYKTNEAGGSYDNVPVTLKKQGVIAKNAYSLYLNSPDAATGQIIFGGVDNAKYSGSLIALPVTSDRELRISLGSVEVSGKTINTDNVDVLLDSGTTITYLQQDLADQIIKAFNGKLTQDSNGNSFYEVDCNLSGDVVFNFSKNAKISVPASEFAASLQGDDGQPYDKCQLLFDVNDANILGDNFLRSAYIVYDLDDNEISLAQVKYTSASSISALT

`O=C(NCCCO)[C@@H]1O[C@H]2CN(Cc3ccccc3)C(=O)[C@@H]1O2`: the inhibition in [1] came to 23%.
On the same count and under the same terms, the figure for `O=C(NCCO)[C@@H]1O[C@H]2CN(Cc3ccccc3)C(=O)[C@@H]1O2` is 71%; for `O=C(N[C@@H](CO)Cc1ccccc1)[C@@H]1O[C@H]2CN(Cc3ccccc3)C(=O)[C@@H]1O2` it is 29%.
Turning to `CC(C)C[C@@H](CO)NC(=O)[C@@H]1O[C@H]2CN(Cc3ccccc3)C(=O)[C@@H]1O2`, the inhibition in assay [2] was 6.9%; in assay [3] it was 61%; in [10], 1.4%; in assay [1] it was 71%. The Activity worked out at 22.8 ×10³ CFU/ml in the assay on Candida albicans [4]; 2.2 ×10³ CFU/ml in the assay with Candida albicans [5]; 35.8 ×10³ CFU/ml in the assay with Candida albicans [6]; 28.8 ×10³ CFU/ml with Candida albicans [7]; 100 ×10³ CFU/ml in the assay with Candida albicans [8]; 0 ×10³ CFU/ml in the assay on Candida albicans [9]. The Activity in the assay with Candida albicans [11] was determined as 4.2 ×10³ CFU/ml; in the assay on Candida albicans [12] it was 26.8 ×10³ CFU/ml; in the assay on Candida albicans [13], 14 ×10³ CFU/ml; in the assay with Candida albicans [14], 61.6 ×10³ CFU/ml; in the assay with Candida albicans [15], 61 ×10³ CFU/ml; with Candida albicans [16], 11.2 ×10³ CFU/ml. Also, the Activity in the assay with Candida albicans [17] is on record as 58 ×10³ CFU/ml; in the assay with Candida albicans [18] it was 55.4 ×10³ CFU/ml.
Turning to `C[C@@H](CO)NC(=O)[C@@H]1O[C@H]2CN(Cc3ccccc3)C(=O)[C@@H]1O2`, the inhibition in assay [1] was 35%.
In the case of `O=C([C@@H]1O[C@H]2CN(Cc3ccccc3)C(=O)[C@@H]1O2)N1CCOCC1`, the figures for the inhibition in assay [3], in assay [19] and in assay [1] were 92%, 31% and 62%, respectively.
`O=C([C@H]1O[C@H]2CN(Cc3ccccc3)C(=O)[C@@H]1O2)N1CCCCC1` had an inhibition in assay [1] of 50%.
In the case of `O=C([C@@H]1O[C@H]2CN(Cc3ccccc3)C(=O)[C@@H]1O2)N1CCN(CCO)CC1`, the inhibition in assay [3] turned out to be 92%; in assay [19], 31%; in assay [1], 58%.

As a reminder, the inhibition is the share of the control response that was lost under treatment. A low value points to little suppression.
